Columns and labels:
[1] = Cytotoxicity against multidrug-resistant human KBV1 cells after 48 hrs by MTS/PMS assay; type: functional, cell-based; settings: KB-V1, 48 h
How it was run: (§1)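 Mycoplasma-free KB-3-1 and vinblastine-selected KB-V1 (passages 5-15, no vinblastine pressure) in DMEM/10% FBS, 37 °C, 5% CO2. Seeded 4 × 10^3 (KB-3-1) or 7 × 10^3 (KB-V1) cells/well, 24 h preincubation, then 48 h with compounds (DMSO ≤0.25%). MTS/PMS read at 492 nm after ~50 min; six repeats per concentration, IC50 from ≥3 independent determinations on different passages.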

[2] = Cytotoxicity against drug-sensitive human KB-3-1 cells after 48 hrs by MTS/PMS assay; type: functional, cell-based; settings: KB 3-1, 48 h; how it was run: as §1
Plasmodium falciparum = assay: Antimalarial activity after 24 hrs against chloroquine-sensitive Plasmodium falciparum 3D7 by [3H]phenylalanine uptake
Leishmania major = assay: Antileishmanial activity against Leishmania major promastigotes assessed as inhibition of [3H]thymidine uptake after 2 hrs by liquid scintillation counting; type: functional, organism-based
How it was run: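 WHO reference vaccine strain promastigotes kept at 26 °C in RPMI 1640 with 25 mM HEPES, 4 mM L-glutamine, gentamicin, 10% heat-inactivated FCS. Compounds from DMSO stock diluted in medium, incubated with 1 × 10^7 promastigotes/mL for 2 h; [3H]thymidine then added, 18 h further incubation, harvest, scintillation counting of incorporated label.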

PBMC = assay: Inhibition of phytohemagglutininin A-stimulated human PBMC proliferation assessed as decrease in [14C]thymidine incorporation; type: functional, cell-based
[3] = Resistance index, ratio of IC50 for multidrug-resistant human KBV1 cells to IC50 for drug-sensitive human KB-3-1 cells; type: functional

With `CC(C)C1=Cc2ccc3c(c2C(=O)C1=O)C(=O)CCC3(C)C` the IC50 [1] was 47.8 µM, the IC50 [2] was 46.6 µM and the IC50 (Plasmodium falciparum) was 13 µM. The IC50 (Leishmania major) was 17.9 µM and the IC50 (PBMC) was 44.6 µM.
With `C[C@@H]1[C@H](O)[C@@H](C)/C=C/C=C/C=C/C=C/C=C/C=C/C=C/[C@H](O[C@@H]2O[C@H](C)[C@@H](O)[C@H](N)[C@@H]2O)C[C@@H]2O[C@](O)(C[C@@H](O)C[C@@H](O)[C@H](O)CC[C@@H](O)C[C@@H](O)CC(=O)O[C@H]1C)C[C@H](O)[C@H]2C(=O)O` [AMPHOTERICIN B] the IC50 (Leishmania major) was 0.16 µM.
Work on `C[C@H]1COC2=C1C(=O)C(=O)c1c2ccc2c1CCCC2(C)C` [CRYPTOTANSHINONE] yielded an IC50 [1] of 7.5 µM, an IC50 [2] of 6.9 µM and an IC50 (Plasmodium falciparum) of 12.5 µM. It also gave an IC50 (Leishmania major) of 18.4 µM and an IC50 (PBMC) of 37.4 µM.
With `CC[C@]1(O)C[C@@H]2CN(CCc3c([nH]c4ccccc34)[C@@](C(=O)OC)(c3cc4c(cc3OC)N(C)[C@H]3[C@@](O)(C(=O)OC)[C@H](OC(C)=O)[C@]5(CC)C=CCN6CC[C@]43[C@@H]65)C2)C1` [VINBLASTINE] the “Ratio IC50” value [3] was 210.
For `C[C@H]1COC2=C1C(=O)C(=O)c1c2ccc2c1C(=O)CCC2(C)C`, the IC50 (Plasmodium falciparum) was 17.6 µM, the IC50 (Leishmania major) was 25.7 µM and the IC50 (PBMC) was 12.4 µM.
For `COC(=O)c1ccccc1-c1c2ccc(=N)cc-2oc2cc(N)ccc12.Cl` [RHODAMINE123], the IC50 [1] was > 500 µM, the IC50 [2] was 1.6 µM and the “Ratio IC50” value [3] was 500.
In the case of `C[C@H]1COC2=C1C(=O)C(=O)c1c2ccc2c1[C@H](O)CCC2(C)C`, the IC50 [1] is reported as 5.6 µM, the IC50 [2] is reported as 5 µM and the IC50 (Plasmodium falciparum) is reported as 26.9 µM. For the same molecule, the IC50 (Leishmania major) was 46.7 µM and the IC50 (PBMC) was 16 µM.
